Format in all cases: functional
For assay [1], the system named is MCF7. Kind of assay: Cytotoxicity against human MCF7 cells after 48 hrs by sulforhodamine B assay. To be noted: MCF7, 48 h. The method in brief:
(§1)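 Cells in RPMI1640 with 5% fetal bovine serum were plated in 96-well plates and incubated 24 h before serial dilutions of compound were added. After 48 h exposure, cells were fixed with trichloroacetic acid and stained with sulforhodamine B, and optical density was read on a plate reader. GI50, the concentration giving 50% reduction in net protein increase, was calculated from the OD data.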
Background: The SRB assay estimates cell density from bound dye.

The nature of assay [2]: Cytotoxicity against human BxPC3 cells after 48 hrs by sulforhodamine B assay. To be noted: BXPC-3, 48 h. An outline of the steps: as §1
Assay [3] deals with DU-145. Kind of assay: Cytotoxicity against human DU145 cells after 48 hrs by sulforhodamine B assay. To be noted: DU-145, 48 h. An outline of the steps:
as §1

Assay [4] has as its system NCI-H460. Kind of assay: Cytotoxicity against human NCI-H460 cells after 48 hrs by sulforhodamine B assay. The following applies: NCI-H460, 48 h. An outline of the steps: as §1
Assay [5] can be described thus: Cytotoxicity against human KM20L2 cells after 48 hrs by sulforhodamine B assay. To be noted: KM-20L2, 48 h. An outline of the steps: as §1
For assay [6], the system named is SF-268. In words: Cytotoxicity against human SF268 cells after 48 hrs by sulforhodamine B assay. The following applies: SF-268, 48 h. An outline of the steps:
as §1

Experimental findings from ChEMBL document CHEMBL3585255, “The Cephalostatins. 24. Isolation, Structure, and Cancer Cell Growth Inhibition of Cephalostatin 20” (2015) are described below.

For orientation: GI50 means the concentration that inhibits growth by half. The low end stands for greater sensitivity of the cells, the high end for lower sensitivity of the cells. For `C[C@H]1[C@H]2C[C@@H](O)c3c4c(cc(c32)OC12OC(C)(C)C[C@H]2O)[C@@]1(C)Cc2nc3c(nc2C[C@@H]1CC4)C[C@@]1(C)[C@@H](CC[C@H]2C4=C[C@@H]5O[C@@]6(C[C@]5(O)[C@@]4(C)[C@H](O)C[C@@H]21)O[C@](C)(CO)C[C@H]6O)C3` (stereo partly specified) [CEPHALOSTATIN 6], the 50% growth inhibitory concentration (GI50) in assay [1] was 550 nM; in assay [2] it was 380 nM; in assay [3], above 1100 nM; in assay [4], 320 nM; in assay [5], 390 nM; in assay [6], 610 nM.
Regarding `C[C@@H]1[C@]2(O[C@H]3C=C4[C@@H]5CC[C@H]6Cc7nc8c(nc7C[C@]6(C)[C@H]5C[C@@H](O)[C@]4(C)[C@]31O)C[C@@H]1CC[C@H]3C4=C[C@@H]5O[C@]6(CC[C@](C)(O)CO6)C[C@]5(O)[C@@]4(C)[C@H](O)C[C@@H]3[C@@]1(C)C8)O[C@](C)(CO)C[C@H]2O` [CEPHALOSTATIN 7], the GI50 in assay [1] was determined as 50 nM; in assay [2], 5 nM; in assay [3] it was 470 nM; in assay [4] it was 8.2 nM; in assay [5], 48 nM; in assay [6], 110 nM.
With `C[C@@H]1C[C@]2(O[C@H]3C=C4[C@@H]5CC[C@H]6Cc7nc8c(nc7C[C@]6(C)[C@H]5C[C@@H](O)[C@]4(CO)[C@H]3[C@@H]2C)C[C@@H]2CC[C@H]3C4=C[C@@H]5O[C@]6(O[C@](C)(CO)C[C@H]6O)[C@@H](C)[C@]5(O)[C@@]4(C)[C@H](O)C[C@@H]3[C@@]2(C)C8)OC1(C)C` [CEPHALOSTATIN 8], the 50% growth inhibitory concentration (GI50) is 26 nM in assay [1]; 26 nM in assay [2]; above 1100 nM in assay [3]; 15 nM in assay [4]; 47 nM in assay [5]; 150 nM in assay [6].
On to `C[C@@H]1[C@H]2CC=C3[C@@H]4CC[C@H]5Cc6nc7c(nc6C[C@]5(C)[C@H]4CC(=O)[C@@]32COC1(O)[C@H](O)CC(C)(C)O)C[C@@H]1CC[C@H]2C3=C[C@@H]4O[C@]5(O[C@](C)(CO)C[C@H]5O)[C@@H](C)[C@]4(O)[C@@]3(C)[C@H](O)C[C@@H]2[C@@]1(C)C7` (stereo partly specified) [CEPHALOSTATIN 9], for which the 50% growth inhibitory concentration (GI50) is 110 nM in assay [1]; 14 nM in assay [2]; above 1100 nM in assay [3]; 39 nM in assay [4]; 58 nM in assay [5]; 150 nM in assay [6].
As to `CO[C@H]1c2nc3c(nc2C[C@@H]2CC[C@H]4C5=C[C@@H]6O[C@]7(O[C@](C)(CO)C[C@H]7O)[C@@H](C)[C@]6(O)[C@@]5(C)[C@H](O)C[C@@H]4[C@]21C)C[C@@]1(C)[C@@H](CC[C@H]2C4=CC[C@@H]5[C@H](C)[C@@]6(OC[C@]45C(=O)C[C@@]21O)OC(C)(C)C[C@H]6O)C3` [CEPHALOSTATIN 10], the GI50 was 1.4 nM in assay [1]; 1.3 nM in assay [2]; 8.5 nM in assay [3]; 0.6 nM in assay [4]; 0.7 nM in assay [5]; 3.7 nM in assay [6].
Regarding `CO[C@H]1c2nc3c(nc2C[C@@H]2CC[C@H]4C5=CC[C@@H]6[C@@H](C)[C@]7(OC[C@]56C(=O)C[C@@H]4[C@]21C)OC(C)(C)C[C@H]7O)C[C@@]1(C)[C@@H](CC[C@H]2C4=C[C@@H]5O[C@]6(O[C@](C)(CO)C[C@H]6O)[C@@H](C)[C@]5(O)[C@@]4(C)[C@H](O)C[C@@H]21)C3` [CEPHALOSTATIN 11], the concentration for 50% growth inhibition (GI50) in assay [1] came out at 4.1 nM; in assay [2], 4.9 nM; in assay [3], 23 nM; in assay [4] it was 5.4 nM; in assay [5], 6.3 nM; in assay [6] it was 27 nM.
On to `C[C@@H]1[C@]2(O[C@H]3C=C4[C@@H]5CC[C@H]6Cc7nc8c(nc7C[C@]6(C)[C@H]5C[C@@H](O)[C@]4(C)[C@]31O)C[C@@H]1CC[C@H]3C4=C[C@@H]5O[C@]6(O[C@](C)(CO)C[C@H]6O)[C@@H](C)[C@]5(O)[C@@]4(C)[C@H](O)C[C@@H]3[C@@]1(C)C8)O[C@](C)(CO)C[C@H]2O` [CEPHALOSTATIN 12], for which the GI50 is 33 nM in assay [1]; 31 nM in assay [2]; 440 nM in assay [3]; 37 nM in assay [4]; 38 nM in assay [5]; 150 nM in assay [6].
In the case of `C[C@@H]1[C@]2(O[C@H]3C=C4[C@@H]5CC[C@H]6Cc7nc8c(nc7C[C@]6(C)[C@H]5C[C@@H](O)[C@]4(C)[C@]31O)C[C@@H]1CC[C@H]3C4=C[C@@H]5O[C@]6(O[C@](C)(CO)C[C@H]6O)[C@@H](C)[C@]5(O)[C@@]4(C)[C@H](O)C[C@@H]3[C@@]1(C)[C@H]8O)O[C@](C)(CO)C[C@H]2O` [CEPHALOSTATIN 13], the 50% growth inhibitory concentration (GI50) came to 290 nM in assay [1]; 310 nM in assay [2]; 1100 nM in assay [3]; 370 nM in assay [4]; 470 nM in assay [5]; 340 nM in assay [6].
As for `C[C@@H]1[C@H]2C[C@@H]3O[C@@]34[C@]3(O)CC[C@H]5Cc6nc7c(nc6C[C@]5(C)C3=CC(=O)[C@]24CO[C@]12OC(C)(C)C[C@H]2O)C[C@@H]1CC[C@H]2C3=C[C@@H]4O[C@]5(O[C@](C)(CO)C[C@H]5O)[C@@H](C)[C@]4(O)[C@@]3(C)[C@H](O)C[C@@H]2[C@@]1(C)C7` [CEPHALOSTATIN 14], the GI50 in assay [1] is 28 nM; in assay [2] it was 35 nM; in assay [3] it was 130 nM; in assay [4], 32 nM; in assay [5], 35 nM; in assay [6], 80 nM.
Regarding `C[C@@H]1[C@H]2C[C@@H]3O[C@@]34[C@]3(O)CC[C@H]5Cc6nc7c(nc6C[C@]5(C)C3=CC(=O)[C@]24CO[C@]12OC(C)(C)[C@@H](C)[C@H]2O)C[C@@H]1CC[C@H]2C3=C[C@@H]4O[C@]5(O[C@](C)(CO)C[C@H]5O)[C@@H](C)[C@]4(O)[C@@]3(C)[C@H](O)C[C@@H]2[C@@]1(C)C7` [CEPHALOSTATIN 15], the GI50 in assay [1] was determined as 45 nM; in assay [2], 50 nM; in assay [3], 140 nM; in assay [4] it was 68 nM; in assay [5] it was 63 nM; in assay [6], 63 nM.
Consider `C[C@@H]1[C@H]2CC=C3[C@@H]4CC[C@H]5Cc6nc7c(nc6C[C@]5(C)[C@@]4(O)CC(=O)[C@@]32CO[C@]12OC(C)(C)C[C@H]2O)C[C@@H]1CC[C@H]2C3=C[C@@H]4O[C@@]5(CC[C@](C)(O)CO5)[C@@H](C)[C@]4(O)[C@@]3(C)[C@H](O)C[C@@H]2[C@@]1(C)C7` [CEPHALOSTATIN 16], for which the concentration for 50% growth inhibition (GI50) is 1.1 nM in assay [1]; 0.44 nM in assay [2]; 12 nM in assay [3]; 0.64 nM in assay [4]; 0.6 nM in assay [5]; 5.2 nM in assay [6].
